Results published in ChEMBL document CHEMBL4028913, “Discovery of Novel Potent VEGFR-2 Inhibitors Exerting Significant Antiproliferative Activity against Cancer Cell Lines” (J Med Chem, 2018).
Calls of active or inactive are those of the source. The calls are words filed in the database; no cut-off is given here.

How the values were obtained:
[1] = target: Vascular endothelial growth factor receptor 3 (Homo sapiens) (UniProt P35916); assay: Inhibition of human Flt4 at 0.5 uM relative to control
[2] = Potency index, ratio of sorafenib GI50 to test compound GI50 for human renal cancer cells; type: functional, Renal cancer cell
Procedure, shortened: (§1)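 GI50 is the concentration giving 50% reduction in net protein increase relative to control. Potency index is the reference-drug GI50 divided by the test-compound GI50.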

[3] = Potency index, ratio of sorafenib TGI to test compound TGI for human renal cancer cells; type: functional, Renal cancer cell
[4] = system: NCI-H460; assay: Cytotoxicity against human NCI-H460 cells after 48 hrs by SRB assay; type: functional; settings: NCI-H460, 48 h
Procedure, shortened: (§2)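 NCI-60 panel; cells grown in RPMI 1640 with 5% FBS and 2 mM L-glutamine, plated at 5000–40 000 cells/well by doubling time, preincubated 24 h (37 °C, 5% CO2). Drug added at five concentrations, 1-log steps from 10−4 to 10−8 M, for 48 h. Fixed with TCA, stained with 0.4% SRB, absorbance read at 515 nm. Percent growth computed against time-zero and untreated controls; GI50, TGI and LC50 derived.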

[5] = system: A549; assay: Cytotoxicity against human A549 cells after 48 hrs by SRB assay; type: functional; settings: A549, 48 h; procedure, shortened: as §2
[6] = Potency index, ratio of sorafenib GI50 to test compound GI50 for human CNS cancer cells; type: functional, CNS cancer cell; procedure, shortened: as §1
[7] = target: Vascular endothelial growth factor receptor 1 (Homo sapiens) (UniProt P17948); assay: Inhibition of human Flt1 at 0.5 uM relative to control
Sequence of Vascular endothelial growth factor receptor 1 (Homo sapiens) (P17948 whole entry): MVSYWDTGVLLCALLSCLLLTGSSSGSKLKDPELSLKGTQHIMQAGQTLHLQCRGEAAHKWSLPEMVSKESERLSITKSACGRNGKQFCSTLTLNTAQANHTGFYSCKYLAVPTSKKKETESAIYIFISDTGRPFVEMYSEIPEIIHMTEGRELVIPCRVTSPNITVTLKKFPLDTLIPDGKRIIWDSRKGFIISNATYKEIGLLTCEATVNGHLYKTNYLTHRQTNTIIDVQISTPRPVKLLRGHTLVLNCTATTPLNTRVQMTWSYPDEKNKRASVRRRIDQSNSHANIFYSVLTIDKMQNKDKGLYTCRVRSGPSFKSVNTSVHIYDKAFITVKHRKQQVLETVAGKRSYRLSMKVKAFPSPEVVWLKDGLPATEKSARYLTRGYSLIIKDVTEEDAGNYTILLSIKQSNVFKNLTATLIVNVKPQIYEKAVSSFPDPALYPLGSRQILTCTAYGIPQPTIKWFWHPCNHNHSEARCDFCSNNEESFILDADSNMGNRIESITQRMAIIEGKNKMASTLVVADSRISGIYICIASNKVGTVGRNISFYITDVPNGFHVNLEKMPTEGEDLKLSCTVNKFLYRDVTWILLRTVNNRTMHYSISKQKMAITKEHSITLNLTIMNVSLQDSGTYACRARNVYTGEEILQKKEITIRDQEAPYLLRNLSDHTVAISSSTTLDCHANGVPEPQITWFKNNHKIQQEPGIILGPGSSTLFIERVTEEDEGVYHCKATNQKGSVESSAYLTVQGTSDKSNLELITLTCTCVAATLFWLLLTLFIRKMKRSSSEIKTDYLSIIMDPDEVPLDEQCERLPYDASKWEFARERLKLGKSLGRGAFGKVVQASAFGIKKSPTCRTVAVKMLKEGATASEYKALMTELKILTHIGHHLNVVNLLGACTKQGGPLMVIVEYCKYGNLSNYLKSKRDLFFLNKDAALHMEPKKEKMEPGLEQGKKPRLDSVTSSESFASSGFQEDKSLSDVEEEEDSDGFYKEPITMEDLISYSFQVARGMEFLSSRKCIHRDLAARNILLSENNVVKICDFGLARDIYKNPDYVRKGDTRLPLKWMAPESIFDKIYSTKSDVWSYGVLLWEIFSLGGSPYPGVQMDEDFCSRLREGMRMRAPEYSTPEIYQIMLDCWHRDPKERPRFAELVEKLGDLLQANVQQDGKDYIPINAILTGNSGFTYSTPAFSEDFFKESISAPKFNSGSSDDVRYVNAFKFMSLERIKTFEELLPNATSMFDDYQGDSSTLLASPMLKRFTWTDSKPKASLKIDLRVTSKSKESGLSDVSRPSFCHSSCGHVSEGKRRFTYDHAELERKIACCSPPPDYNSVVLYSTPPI

[8] = system: SK-MEL-2; assay: Cytotoxicity against human SK-MEL-2 cells after 48 hrs by SRB assay; type: functional; settings: SK-MEL-2, 48 h; procedure, shortened: as §2
[9] = system: A498; assay: Cytotoxicity against human A498 cells after 48 hrs by SRB assay; type: functional; settings: A498, 48 h; procedure, shortened: as §2
[10] = system: UACC-62; assay: Cytotoxicity against human UACC62 cells after 48 hrs by SRB assay; type: functional; settings: UACC-62, 48 h
Procedure, shortened: (§3)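 NCI-60 panel, five doses at 1-log steps from 10−4 to 10−8 M. Cells grown in RPMI 1640 with 5% FBS and 2 mM L-glutamine, seeded at 5000–40 000 cells/well and preincubated 24 h. Tz plates were TCA-fixed at drug addition. Drug exposure 48 h at 37 °C, then TCA fixation, 0.4% SRB stain and absorbance at 515 nm. GI50 taken from percent growth relative to Tz and control.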

[11] = target: T1, Vascular endothelial growth factor receptor 2 (Homo sapiens, UniProt P35968); settings: at 10 µM
T1 sequence (P35968 whole entry): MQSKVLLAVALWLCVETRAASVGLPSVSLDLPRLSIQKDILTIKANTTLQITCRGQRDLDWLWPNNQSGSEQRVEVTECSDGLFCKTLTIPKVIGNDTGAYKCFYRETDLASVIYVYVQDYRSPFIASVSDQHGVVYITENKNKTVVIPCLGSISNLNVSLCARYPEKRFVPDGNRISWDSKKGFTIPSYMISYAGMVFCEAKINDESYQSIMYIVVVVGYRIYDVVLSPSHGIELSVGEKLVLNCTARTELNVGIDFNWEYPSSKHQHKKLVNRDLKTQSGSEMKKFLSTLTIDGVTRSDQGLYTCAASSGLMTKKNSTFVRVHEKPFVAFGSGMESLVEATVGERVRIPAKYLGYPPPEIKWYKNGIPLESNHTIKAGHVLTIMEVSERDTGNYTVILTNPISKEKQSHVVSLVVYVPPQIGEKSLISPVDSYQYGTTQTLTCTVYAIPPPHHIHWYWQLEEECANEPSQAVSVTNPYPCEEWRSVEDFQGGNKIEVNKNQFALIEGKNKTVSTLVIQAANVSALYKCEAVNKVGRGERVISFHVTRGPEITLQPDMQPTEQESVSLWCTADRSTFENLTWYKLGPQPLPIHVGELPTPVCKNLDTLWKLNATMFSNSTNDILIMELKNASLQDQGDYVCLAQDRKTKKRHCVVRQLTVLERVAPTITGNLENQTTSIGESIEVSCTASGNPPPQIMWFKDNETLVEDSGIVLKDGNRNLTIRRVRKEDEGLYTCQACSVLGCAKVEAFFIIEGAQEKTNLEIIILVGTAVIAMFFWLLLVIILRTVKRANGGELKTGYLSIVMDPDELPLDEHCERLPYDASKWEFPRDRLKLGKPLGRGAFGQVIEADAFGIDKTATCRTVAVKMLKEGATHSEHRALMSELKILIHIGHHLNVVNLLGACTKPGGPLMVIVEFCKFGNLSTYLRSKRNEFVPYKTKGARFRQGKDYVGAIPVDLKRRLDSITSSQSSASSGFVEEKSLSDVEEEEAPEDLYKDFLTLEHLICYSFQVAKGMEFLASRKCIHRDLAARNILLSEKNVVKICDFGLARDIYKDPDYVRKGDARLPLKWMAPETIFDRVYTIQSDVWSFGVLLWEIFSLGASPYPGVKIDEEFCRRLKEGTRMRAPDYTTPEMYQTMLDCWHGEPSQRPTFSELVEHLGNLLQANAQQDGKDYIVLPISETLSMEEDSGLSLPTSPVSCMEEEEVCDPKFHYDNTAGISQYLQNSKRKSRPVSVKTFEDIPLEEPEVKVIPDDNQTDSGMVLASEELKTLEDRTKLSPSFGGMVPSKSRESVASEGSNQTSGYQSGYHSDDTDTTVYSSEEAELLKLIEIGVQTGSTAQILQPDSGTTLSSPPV

[12] = system: HOP-92; assay: Cytotoxicity against human HOP92 cells after 48 hrs by SRB assay; type: functional; settings: HOP-92, 48 h; procedure, shortened: as §2
[13] = target: Fibroblast growth factor receptor 3 (Homo sapiens) (UniProt P22607); assay: Inhibition of human FGFR3 at 0.5 uM relative to control
[14] = Potency index, ratio of sorafenib GI50 to test compound GI50 for human prostate cancer cells; type: functional, Prostate cancer cell; procedure, shortened: as §1
[15] = Potency index, ratio of sunitinib TGI to test compound TGI for human renal cancer cells; type: functional, Renal cancer cell
[16] = Potency index, ratio of sunitinib GI50 to test compound GI50 for human non-small cell lung cancer cells; type: functional
[17] = target: Fibroblast growth factor receptor 4 (Homo sapiens) (UniProt P22455); assay: Inhibition of human FGFR4 at 0.5 uM relative to control
Sequence of Fibroblast growth factor receptor 4 (Homo sapiens) (P22455 22-802 limits assumed): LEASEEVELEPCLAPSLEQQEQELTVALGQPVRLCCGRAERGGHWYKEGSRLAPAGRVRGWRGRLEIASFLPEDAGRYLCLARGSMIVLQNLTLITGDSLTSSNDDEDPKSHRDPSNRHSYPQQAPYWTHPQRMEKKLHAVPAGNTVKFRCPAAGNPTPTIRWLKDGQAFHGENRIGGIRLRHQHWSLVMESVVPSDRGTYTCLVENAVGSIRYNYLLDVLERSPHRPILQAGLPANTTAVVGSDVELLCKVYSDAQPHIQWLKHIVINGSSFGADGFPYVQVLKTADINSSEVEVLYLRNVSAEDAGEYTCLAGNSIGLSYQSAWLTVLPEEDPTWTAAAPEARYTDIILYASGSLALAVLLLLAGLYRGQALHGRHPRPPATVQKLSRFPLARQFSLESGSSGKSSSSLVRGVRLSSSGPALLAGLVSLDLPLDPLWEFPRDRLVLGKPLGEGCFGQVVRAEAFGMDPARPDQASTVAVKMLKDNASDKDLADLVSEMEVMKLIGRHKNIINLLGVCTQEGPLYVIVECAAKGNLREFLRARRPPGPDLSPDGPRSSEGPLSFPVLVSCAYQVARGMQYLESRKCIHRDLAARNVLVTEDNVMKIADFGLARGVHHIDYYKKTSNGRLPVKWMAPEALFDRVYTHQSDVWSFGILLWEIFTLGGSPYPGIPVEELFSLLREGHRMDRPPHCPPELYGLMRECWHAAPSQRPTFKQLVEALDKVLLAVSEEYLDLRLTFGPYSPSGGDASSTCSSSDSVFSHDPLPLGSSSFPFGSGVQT

[18] = Potency index, ratio of sunitinib GI50 to test compound GI50 for human breast cancer cells; type: functional, Breast cancer cell; procedure, shortened: as §1
[19] = system: SW-620; assay: Cytotoxicity against human SW620 cells after 48 hrs by SRB assay; type: functional; settings: SW-620, 48 h; procedure, shortened: as §3
[20] = target: Ephrin type-A receptor 7 (Homo sapiens) (UniProt Q15375); assay: Inhibition of human EPHA7 at 0.5 uM relative to control
Sequence of Ephrin type-A receptor 7 (Homo sapiens) (Q15375 28-998 limits assumed): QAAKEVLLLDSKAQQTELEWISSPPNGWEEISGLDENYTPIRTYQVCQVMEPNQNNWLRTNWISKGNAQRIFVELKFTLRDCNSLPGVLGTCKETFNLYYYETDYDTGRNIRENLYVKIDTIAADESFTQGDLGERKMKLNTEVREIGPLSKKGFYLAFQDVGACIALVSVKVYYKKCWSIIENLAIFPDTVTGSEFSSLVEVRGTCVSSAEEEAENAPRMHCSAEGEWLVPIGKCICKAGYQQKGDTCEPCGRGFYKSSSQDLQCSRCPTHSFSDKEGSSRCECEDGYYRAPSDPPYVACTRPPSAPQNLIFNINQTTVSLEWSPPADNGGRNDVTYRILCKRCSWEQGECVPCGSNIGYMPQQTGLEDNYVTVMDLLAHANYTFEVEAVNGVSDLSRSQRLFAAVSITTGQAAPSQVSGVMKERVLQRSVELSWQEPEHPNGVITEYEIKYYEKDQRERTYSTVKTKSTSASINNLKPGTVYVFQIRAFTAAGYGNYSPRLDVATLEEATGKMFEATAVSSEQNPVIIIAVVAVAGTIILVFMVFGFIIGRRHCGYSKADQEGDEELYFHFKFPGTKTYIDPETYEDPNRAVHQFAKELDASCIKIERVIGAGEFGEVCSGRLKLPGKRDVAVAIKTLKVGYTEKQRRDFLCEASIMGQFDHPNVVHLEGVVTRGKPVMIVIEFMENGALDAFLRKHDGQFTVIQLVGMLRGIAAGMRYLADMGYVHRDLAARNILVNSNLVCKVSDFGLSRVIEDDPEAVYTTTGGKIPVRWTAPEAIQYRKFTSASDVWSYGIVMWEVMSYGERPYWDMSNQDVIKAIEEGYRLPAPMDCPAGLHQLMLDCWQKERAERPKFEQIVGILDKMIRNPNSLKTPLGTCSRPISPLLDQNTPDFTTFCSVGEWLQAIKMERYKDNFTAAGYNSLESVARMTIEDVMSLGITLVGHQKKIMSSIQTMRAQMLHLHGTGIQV

[21] = target: Receptor-type tyrosine-protein kinase FLT3 (Homo sapiens) (UniProt P36888); assay: Inhibition of human Flt3 at 0.5 uM relative to control
[22] = target: T1, Vascular endothelial growth factor receptor 2; settings: at 0.5 µM
[23] = system: HL-60(TB); assay: Cytotoxicity against human HL-60(TB) cells after 48 hrs by SRB assay; type: functional; settings: HL-60, 48 h
Procedure, shortened: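 NCI-60 panel screen. Cells grown in RPMI 1640 with 5% FBS and 2 mM L-glutamine, plated at 5000–40 000 cells/well by doubling time, and preincubated 24 h at 37 °C in 5% CO2; Tz plates fixed at drug addition. Five concentrations, 1-log steps from 10−4 to 10−8 M, for 48 h. Suspension cells fixed with TCA (16% final), stained with 0.4% SRB, read at 515 nm. GI50, TGI and LC50 from percent-growth formulas.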

[24] = target: Ephrin type-A receptor 8 (Homo sapiens) (UniProt P29322); assay: Inhibition of human EPHA8 at 0.5 uM relative to control
[25] = organism: Homo sapiens; assay: Inhibition of human PDGFR at 0.5 uM relative to control
[26] = Potency index, ratio of sorafenib GI50 to test compound GI50 for human ovarian cancer cells; type: functional, Ovarian cancer cell; procedure, shortened: as §1
[27] = system: BT-549; assay: Cytotoxicity against human BT549 cells after 48 hrs by SRB assay; type: functional; settings: BT-549, 48 h; procedure, shortened: as §2
[28] = system: ACHN; assay: Cytotoxicity against human ACHN cells after 48 hrs by SRB assay; type: functional; procedure, shortened: as §2
[29] = system: SK-MEL-28; assay: Cytotoxicity against human SK-MEL-28 cells after 48 hrs by SRB assay; type: functional; settings: SK-MEL-28, 48 h; procedure, shortened: as §2
[30] = system: T47D; assay: Cytotoxicity against human T47D cells after 48 hrs by SRB assay; type: functional; procedure, shortened: as §3
[31] = system: M14; assay: Cytotoxicity against human M14 cells after 48 hrs by SRB assay; type: functional; settings: M14, 48 h; procedure, shortened: as §2
[32] = system: OVCAR-3; assay: Cytotoxicity against human OVCAR3 cells after 48 hrs by SRB assay; type: functional; settings: OVCAR-3, 48 h; procedure, shortened: as §2
[33] = target: Ephrin type-A receptor 2 (Homo sapiens) (UniProt P29317); assay: Inhibition of human EPHA2 at 0.5 uM relative to control
[34] = read-out: LC50 (the source's name)

## COc1cc2ncnc(Oc3ccc(NC(=O)Nc4ccc(CN5CCOCC5)c(C(F)(F)F)c4)c4ccccc34)c2cc1OC
[1]
  inhibition: Active
[2]
  RatioGI50: 9.5
[3]
  Ratio: 3.2
[4]
  GI50: 1.41 µM
  TGI: 4.27 µM
[4]; [34]
  CC50: 25.7 µM
[5]
  GI50: 0.55 µM
  TGI: 10.7 µM
[5]; [34]
  CC50: 81.3 µM
[6]
  RatioGI50: 1.6 - 2.9
[7]
  inhibition: Active
[8]
  GI50: 1.48 µM
  TGI: 13.8 µM
[8]; [34]
  CC50: > 100 µM
[9]
  GI50: 0.05 µM
  TGI: 0.52 µM
[9]; [34]
  CC50: 30.9 µM
[10]
  GI50: 0.6 µM
  TGI: 3.47 µM
[10]; [34]
  CC50: 18.6 µM
[11]
  inhibition: 97.8%
[12]
  GI50: 0.32 µM
  TGI: 7.76 µM
[12]; [34]
  CC50: 91.2 µM
[13]
  inhibition: > 96%
[14]
  RatioGI50: 1.6
[15]
  Ratio: 3.2
[16]
  RatioGI50: 5 - 7.7
[17]
  inhibition: > 96%
[18]
  RatioGI50: 5 - 7.7
[19]
  GI50: 1.1 µM
  TGI: 11.8 µM
[19]; [34]
  CC50: > 100 µM
[20]
  inhibition: Active
[21]
  inhibition: Active
[22]
  inhibition: Active
[23]
  GI50: 0.38 µM
  TGI: 2.14 µM
[23]; [34]
  CC50: > 100 µM
[24]
  inhibition: Active
[25]
  inhibition: Active
[26]
  RatioGI50: 3.9 - 9.5
[27]
  GI50: 1.15 µM
  TGI: 7.41 µM
[27]; [34]
  CC50: 34.7 µM
[28]
  GI50: 0.32 µM
  TGI: 1.62 µM
[28]; [34]
  CC50: 14.1 µM
[29]
  GI50: 0.89 µM
  TGI: 4.79 µM
[29]; [34]
  CC50: 42.7 µM
[30]
  GI50: 0.25 µM
  TGI: 4.27 µM
[30]; [34]
  CC50: > 100 µM
[31]
  GI50: 0.95 µM
  TGI: 4.57 µM
[31]; [34]
  CC50: 26.9 µM
[32]
  GI50: 1 µM
  TGI: 9.55 µM
[32]; [34]
  CC50: 42.7 µM
[33]
  inhibition: Active
